# In ChEMBL document CHEMBL1134597, “Identification of alkylidene hydrazides as glucagon receptor antagonists” (J Med Chem, 2001):
# Molecular target: Glucagon receptor (Rattus norvegicus, UniProt P30082)
# Experiment: Binding affinity towards rat Glucagon Receptor
# Summary of the method: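 Plasma membranes prepared from livers of male Wistar rats (2 μg protein) incubated with ~50 000 CPM 125I-glucagon in 50 mM HEPES, 5 mM EGTA, 5 mM MgCl2, 0.005% tween-20, pH 7.4. Samples diluted in DMSO. Nonspecific binding defined with excess unlabeled glucagon; 2 h at 30 °C; vacuum filtration, gamma counting; curve fitting gave IC50.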
# Chain of Glucagon receptor (Rattus norvegicus, UniProt P30082) (P30082 whole entry): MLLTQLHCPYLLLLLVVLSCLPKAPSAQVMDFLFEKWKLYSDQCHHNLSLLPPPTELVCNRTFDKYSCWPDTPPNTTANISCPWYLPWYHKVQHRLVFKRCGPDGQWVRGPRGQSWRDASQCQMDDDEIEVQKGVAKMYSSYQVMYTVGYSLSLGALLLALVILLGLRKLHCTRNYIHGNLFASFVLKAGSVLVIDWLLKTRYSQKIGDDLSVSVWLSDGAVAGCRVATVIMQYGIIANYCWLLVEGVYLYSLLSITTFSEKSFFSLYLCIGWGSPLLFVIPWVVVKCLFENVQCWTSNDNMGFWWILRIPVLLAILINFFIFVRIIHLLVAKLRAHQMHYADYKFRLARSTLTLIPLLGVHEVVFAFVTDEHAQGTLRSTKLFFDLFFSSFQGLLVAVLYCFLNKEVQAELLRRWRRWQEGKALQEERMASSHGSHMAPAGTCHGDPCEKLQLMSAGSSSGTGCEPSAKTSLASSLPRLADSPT
row,Compound,IC50
1,O=C(N/N=C/c1ccc(O)c2ccccc12)c1ccc(O)c(Cl)c1,0.027 µM

# Tested on: not listed separately
# Experiment: pA2 value for the compound was calculated
# Summary of the method: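 BHK cells expressing cloned human glucagon receptor (10^6/mL) in HEPES pH 7.4 buffer with 0.1 mM IBMX and 0.2% BSA. Cells pretreated 10 min at 37 °C with several antagonist concentrations, then challenged with increasing glucagon for 20 min. cAMP measured by RIA; pA2 obtained by Schild analysis of rightward-shifted glucagon concentration-response curves.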
row,Compound,pA2
1,O=C(N/N=C/c1ccc(O)c2ccccc12)c1ccc(O)c(Cl)c1,6.99

# Molecular target: T1, Glucagon receptor (Homo sapiens, UniProt P47871)
# Experiment: Binding affinity towards human Glucagon Receptor by the displacement of [125I]-glucagon
# Summary of the method: (§1)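 Competition binding of [125I]glucagon (~25 000 cpm) to plasma membranes (~0.5 μg) from BHK cells transfected with cloned human glucagon receptor; 25 mM HEPES pH 7.4, 0.1% BSA; run in duplicate, 1 h at 37 °C. Bound and free separated by vacuum filtration on GF/C filters, then scintillation counting; IC50 determined.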
# T1 sequence (P47871 whole entry): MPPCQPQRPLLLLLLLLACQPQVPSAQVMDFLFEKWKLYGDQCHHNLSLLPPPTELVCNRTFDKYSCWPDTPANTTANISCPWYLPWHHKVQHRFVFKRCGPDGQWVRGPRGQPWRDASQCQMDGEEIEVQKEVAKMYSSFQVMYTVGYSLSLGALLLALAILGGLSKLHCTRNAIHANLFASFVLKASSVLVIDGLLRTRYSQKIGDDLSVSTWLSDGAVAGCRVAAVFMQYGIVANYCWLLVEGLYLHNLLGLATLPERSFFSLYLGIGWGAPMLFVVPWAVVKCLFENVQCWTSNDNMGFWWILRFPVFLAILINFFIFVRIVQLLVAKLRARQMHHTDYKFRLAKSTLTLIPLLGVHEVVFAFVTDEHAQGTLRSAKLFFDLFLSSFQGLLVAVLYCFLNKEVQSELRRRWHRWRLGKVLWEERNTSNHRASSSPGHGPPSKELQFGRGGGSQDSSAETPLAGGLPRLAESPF
row,Compound,IC50
1,O=C(N/N=C/c1ccc(O)c2ccccc12)c1ccc(O)c(Cl)c1,0.2 µM

# Molecular target: T1, Glucagon receptor
# Experiment: Binding affinity for human Glucagon Receptor
# Summary of the method: as §1
row,Compound,IC50
1,COc1cc(C(=O)N/N=C/c2ccnc3ccccc23)ccc1O,10 µM
2,COc1cc(C(=O)N/N=C/c2ccc(OC)c3ccccc23)ccc1O,2.9 µM
3,COc1cc(C(=O)N/N=C/c2ccc(O)c3ccccc23)ccc1O,0.72 µM
4,COc1cc(C(=O)N/N=C/c2cccc3ccccc23)ccc1O,4.8 µM
5,COc1cc(C(=O)N/N=C/c2ccc(-c3ccc(C)c(Cl)c3)o2)ccc1O,12 µM
6,COc1cc(C(=O)N/N=C/c2ccc(O)c3ccccc23)cc(Cl)c1O,60 µM
7,COc1ccc(/C=N/NC(=O)c2ccc(O)cc2)c2ccccc12,4.9 µM
8,COc1cc(C(=O)N/N=C/c2ccc(N(C)C)c3ccccc23)ccc1O,8.1 µM
9,COc1cc(C(=O)N/N=C/c2ccc(C(C)C)cc2)ccc1O,43 µM
10,CCn1c2ccccc2c2cc(/C=N/NC(=O)c3ccc(O)c(OC)c3)ccc21,6.3 µM
11,COc1ccc(/C=N/NC(=O)c2ccc(O)c(OC)c2)cc1O,> 100 µM
12,COc1cc(C(=O)N/N=C/c2ccc(OC(F)(F)F)cc2)ccc1O,43 µM
13,O=C(N/N=C/c1ccc(O)c2ccccc12)c1ccc(O)nc1,> 100 µM
14,COc1cc(C(=O)N/N=C/c2cnc(O)nc2O)ccc1O,> 100 µM
15,O=C(N/N=C/c1ccc(O)c2ccccc12)c1ccc(O)c(F)c1,0.39 µM
16,COc1cc(C(=O)N/N=C/c2ccc(O)cc2)ccc1O,> 100 µM
17,COc1cc(C(=O)N/N=C/c2c[nH]c3ccccc23)ccc1O,23 µM
18,O=C(N/N=C/c1ccc(O)c2ccccc12)c1ccc(O)c(O)c1,3.4 µM
19,O=C(N/N=C/c1ccc(O)c2ccccc12)c1cc(Cl)c(O)c(Cl)c1,34 µM
20,O=C(N/N=C/c1ccc(O)c2ccccc12)c1ccc2[nH]ccc2c1,> 100 µM

row,Compound,IC50
1,O=C(N/N=C/c1ccc(O)c2ccccc12)c1ccc(O)c(CN2CCOCC2)c1,> 100 µM
2,O=C(N/N=C/c1ccc(O)c2ccccc12)c1ccc2nccnc2c1,> 100 µM
3,O=C(N/N=C/c1ccc(O)c2ccccc12)c1ccc(O)cc1,1.2 µM
4,COc1cccc(C(=O)N/N=C/c2ccc(OC)c3ccccc23)c1,> 100 µM
5,O=C(N/N=C/c1ccc(O)c2ccccc12)c1ccc(O)cc1O,28 µM
6,COc1cc(C(=O)N/N=C/c2ccc(-c3ccccc3)cc2)ccc1O,26 µM
7,O=C(N/N=C/c1ccc(O)c2ccccc12)c1cc2cc(O)ccc2[nH]1,> 100 µM
8,Nc1ccc(C(=O)N/N=C/c2ccc(O)c3ccccc23)cc1,> 100 µM
9,O=C(N/N=C/c1ccc(O)c2ccccc12)c1ccc(O)c(Br)c1,0.83 µM
10,O=C(NNCc1cccc2ccccc12)c1ccc(O)cc1,> 100 µM
11,O=C(O)c1ccc(C(=O)N/N=C/c2ccc(O)c3ccccc23)cc1,> 100 µM
12,COc1ccc(/C=N/NC(=O)c2ccc(O)c(OC)c2)cc1,> 100 µM
13,Nc1cc(C(=O)N/N=C/c2ccc(O)c3ccccc23)ccc1O,2 µM
14,COc1cc(/C=N/NC(=O)c2cccc3ccccc23)ccc1O,> 100 µM
15,COc1cc(C(=O)N/N=C/c2cccc(Oc3cccc(C(F)(F)F)c3)c2)ccc1O,4.9 µM
16,COc1cc(C(=O)N/N=C(\C)c2cccc3ccccc23)ccc1O,> 100 µM
17,COc1cc(C(=O)N/N=C/c2ccc(/C=C/c3ccccc3)cc2)ccc1O,> 100 µM
18,COc1cc(C(=O)N/N=C/c2[nH]cnc2C)ccc1O,> 100 µM
19,COc1cc(C(=O)N/N=C/c2ccc(C(C)(C)C)cc2)ccc1O,29 µM
20,O=C(N/N=C/c1cccc2ccccc12)c1ccc(O)cc1,1.8 µM
